Experiments:
Assay type in all cases: functional
MDA-MB-435 = assay: Cytotoxicity against human MDA-MB-435 cells assessed as cellular growth at 10 uM after 48 hrs by SRB assay
In short: (§1)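 NCI-60 panel lines grown in RPMI 1640 with 5% FBS and 2 mM L-glutamine. Plated at 5000–40,000 cells/well and preincubated 24 h at 37 °C, 5% CO₂, with time-zero plates fixed in TCA. Compounds, dissolved in DMSO and diluted in medium, were applied for 48 h. Cells were TCA-fixed (10% final for adherent, 16% for suspension) and stained with 0.4% SRB in 1% acetic acid. Dye was solubilised in 10 mM Tris base and read at 515 nm; growth was expressed as a percentage of untreated control.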

HL-60(TB) = assay: Cytotoxicity against human HL-60(TB) cells assessed as cellular growth at 10 uM after 48 hrs by SRB assay
T47D = assay: Antitumor activity against human T47D cells after 48 hrs by SRB assay
In short: (§2)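 NCI60 panel cells grown in RPMI 1640 with 5% FBS and 2 mM L-glutamine, plated at 5000–40,000 cells/well and preincubated 24 h at 37 °C, 5% CO₂. Compound was added from DMSO at five concentrations, 10-fold or 1/2 log dilutions, then incubated 48 h.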

PC-3 = assay: Antitumor activity against human PC3 cells after 48 hrs by SRB assay; conditions: PC-3, 48 h
In short: (§3)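 NCI60 panel in RPMI 1640 with 5% FBS and 2 mM L-glutamine. Cells were plated at 5000–40,000/well by doubling time, held 24 h, then time-zero plates were TCA-fixed. Five concentrations (10-fold or half-log dilutions of DMSO stocks) were applied for 48 h at 37 °C, 5% CO2. Cells were fixed with cold TCA (10% final adherent, 16% suspension) and stained with 0.4% SRB. Bound dye was dissolved in 10 mM Tris and read at 515 nm. GI50, TGI and LC50 were calculated per line.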

OVCAR-8 [1] = assay: Antitumor activity against human OVCAR8 cells after 48 hrs by SRB assay; conditions: OVCAR-8, 48 h; in short: as §3
SN12C = assay: Antitumor activity against human SN12C cells after 48 hrs by SRB assay; in short: as §2
CAKI-1 = assay: Cytotoxicity against human Caki1 cells assessed as cellular growth at 10 uM after 48 hrs by SRB assay
In short: (§4)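 NCI60 single-dose screen of cells in RPMI 1640 with 5% FBS and 2 mM L-glutamine, preincubated 24 h at 37 °C, 5% CO₂. Cells were then exposed 48 h to compound added from DMSO stock. TCA-fixed, stained with 0.4% SRB in 1% acetic acid, dye solubilised in 10 mM Tris base and read at 515 nm. Growth is given as percent of untreated control.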

OVCAR-8 [2] = assay: Cytotoxicity against human OVCAR8 cells assessed as cellular growth at 10 uM after 48 hrs by SRB assay; in short: as §1
NCI-H460 = assay: Cytotoxicity against human NCI-H460 cells assessed as cellular growth at 10 uM after 48 hrs by SRB assay; in short: as §1
MDA-MB-468 = assay: Antitumor activity against human MDA-MB-468 cells after 48 hrs by SRB assay; conditions: MDA-MB-468, 48 h; in short: as §3
SR = assay: Antitumor activity against human SR cells after 48 hrs by SRB assay; in short: as §2
EKVX = assay: Antitumor activity against human EKVX cells after 48 hrs by SRB assay; in short: as §3
U-251 = assay: Cytotoxicity against human U251 cells assessed as cellular growth at 10 uM after 48 hrs by SRB assay; in short: as §1
HT-29 = assay: Cytotoxicity against human HT-29 cells assessed as cellular growth at 10 uM after 48 hrs by SRB assay; in short: as §4
CCRF-CEM = assay: Antitumor activity against human CCRF-CEM cells after 48 hrs by SRB assay; in short: as §3
786-0 = assay: Antitumor activity against human 786-0 cells after 48 hrs by SRB assay; conditions: 786-0, 48 h; in short: as §3
NCI-H522 = assay: Antitumor activity against human NCI-H522 cells after 48 hrs by SRB assay; conditions: NCI-H522, 48 h; in short: as §3
SF-268 = assay: Cytotoxicity against human SF268 cells assessed as cellular growth at 10 uM after 48 hrs by SRB assay; in short: as §1
DU-145 = assay: Antitumor activity against human DU145 cells after 48 hrs by SRB assay; conditions: DU-145, 48 h; in short: as §3
LOX IMVI [3] = assay: Antitumor activity against human LOXIMVI cells after 48 hrs by SRB assay; in short: as §3
SNB-19 = assay: Antitumor activity against human SNB19 cells after 48 hrs by SRB assay; conditions: SNB-19, 48 h; in short: as §2
LOX IMVI [4] = assay: Cytotoxicity against human LOXIMVI cells assessed as cellular growth at 10 uM after 48 hrs by SRB assay; in short: as §4
OVCAR-4 = assay: Antitumor activity against human OVCAR4 cells after 48 hrs by SRB assay; conditions: OVCAR-4, 48 h; in short: as §3
[5] = read-out: LC50 (the source's name)
[6] = read-out: pLC50 (the source's name) (converted)

COc1ccc(/C(=C2\O[C@@H]([C@H]3COC(C)(C)O3)[C@H]3OC(C)(C)O[C@@H]23)c2cc(OC)c(OC)c(OC)c2)cc1O
Activity (MDA-MB-435): -10.2% | Activity (HL-60(TB)): -0.37% | GI50 (T47D; read-out: GI50): 63.6 µM | CC50 (T47D; [5]): > 100 µM | TGI (T47D; read-out: TGI): > 100 µM | GI50 (T47D; read-out: pGI50 (converted)): 44.7 µM | CC50 (T47D; [6]): > 100 µM | TGI (T47D; read-out: pTGI (converted)): > 100 µM | CC50 (PC-3; [5]): > 100 µM | TGI (PC-3; read-out: TGI): > 100 µM | GI50 (PC-3; read-out: pGI50 (converted)): 4.17 µM | CC50 (PC-3; [6]): > 100 µM | TGI (PC-3; read-out: pTGI): > 100 µM | GI50 (OVCAR-8 [1]; read-out: GI50): 6.56 µM | CC50 (OVCAR-8 [1]; [5]): > 100 µM | TGI (OVCAR-8 [1]; read-out: TGI): > 100 µM | GI50 (OVCAR-8 [1]; read-out: pGI50 (converted)): 8.51 µM | CC50 (OVCAR-8 [1]; [6]): > 100 µM | TGI (OVCAR-8 [1]; read-out: pTGI): > 100 µM | CC50 (SN12C; [5]): > 100 µM | TGI (SN12C; read-out: TGI): > 100 µM | GI50 (SN12C; read-out: pGI50 (converted)): 8.91 µM | CC50 (SN12C; [6]): > 100 µM | TGI (SN12C; read-out: pTGI): > 100 µM | Activity (CAKI-1): 110.64% | Activity (OVCAR-8 [2]): 96.09% | Activity (NCI-H460): 103.52% | GI50 (MDA-MB-468; read-out: GI50): 17.8 µM | CC50 (MDA-MB-468; [5]): > 100 µM | TGI (MDA-MB-468; read-out: TGI): 63.6 µM | GI50 (MDA-MB-468; read-out: pGI50 (converted)): 25.7 µM | CC50 (MDA-MB-468; [6]): > 100 µM | TGI (MDA-MB-468; read-out: pTGI (converted)): 63.1 µM | GI50 (SR; read-out: GI50): 6.1 µM | CC50 (SR; [5]): > 100 µM | TGI (SR; read-out: TGI): > 100 µM | GI50 (SR; read-out: pGI50 (converted)): 6.17 µM | CC50 (SR; [6]): > 100 µM | TGI (SR; read-out: pTGI): > 100 µM | GI50 (EKVX; read-out: GI50): 37.4 µM | CC50 (EKVX; [5]): > 100 µM | TGI (EKVX; read-out: TGI): > 100 µM | GI50 (EKVX; read-out: pGI50 (converted)): 37.2 µM | CC50 (EKVX; [6]): > 100 µM | TGI (EKVX; read-out: pTGI): > 100 µM | Activity (U-251): 61.19% | Activity (HT-29): 113.24% | GI50 (CCRF-CEM; read-out: GI50): 5.45 µM | CC50 (CCRF-CEM; [5]): > 100 µM | TGI (CCRF-CEM; read-out: TGI): > 100 µM | GI50 (CCRF-CEM; read-out: pGI50 (converted)): 5.5 µM | CC50 (CCRF-CEM; [6]): > 100 µM | TGI (CCRF-CEM; read-out: pTGI): > 100 µM | GI50 (786-0): 2.3 µM | LC50 (786-0): 8.6 µM | TGI (786-0): 4.47 µM | GI50 (NCI-H522): 2.95 µM | TGI (NCI-H522): 7.54 µM | CC50 (NCI-H522; [5]): 85.6 µM | Activity (SF-268): 37.84% | GI50 (DU-145; read-out: GI50): 3.93 µM | CC50 (DU-145; [5]): > 100 µM | TGI (DU-145; read-out: TGI): > 100 µM | GI50 (DU-145; read-out: pGI50 (converted)): 3.89 µM | CC50 (DU-145; [6]): > 100 µM | TGI (DU-145; read-out: pTGI (converted)): > 100 µM | GI50 (LOX IMVI [3]): 3.39 µM | TGI (LOX IMVI [3]): 19.8 µM | CC50 (LOX IMVI [3]; [5]): > 100 µM | GI50 (SNB-19): 2.49 µM | TGI (SNB-19): 6.08 µM | CC50 (SNB-19; [5]): > 100 µM | Activity (LOX IMVI [4]): 47.56% | GI50 (OVCAR-4; read-out: GI50): 37.5 µM | CC50 (OVCAR-4; [5]): > 100 µM | TGI (OVCAR-4; read-out: TGI): > 100 µM | GI50 (OVCAR-4; read-out: pGI50 (converted)): 37.2 µM | CC50 (OVCAR-4; [6]): > 100 µM | TGI (OVCAR-4; read-out: pTGI (converted)): > 100 µM
